Results from different studies.

test system | conditions | half-life [min] | SMILES
male C57BL/6 mouse, brain | intraperitoneal, 10 mg/kg | 128 | CCOC(=O)c1cc(Cl)cc(NC(=O)c2sc(Cl)cc2S(=O)(=O)N(C)c2ccc(OCC)c(OC)c2)c1
mouse, plasma | intraperitoneal, 15 mg/kg, single dose | 145 | CCN1CCN(Cc2ccc(NC(=O)c3ccc(C)c(NC(=O)c4cncc(-c5cccs5)c4)c3)cc2C(F)(F)F)CC1
female CD-1 mouse, plasma | intravenous, 3 mg/kg | 72 | O=C1CCC(N2Cc3cc(NC(=O)c4cccc(F)c4)ccc3C2=O)C(=O)N1 (stereo not shown)
male Kunming mouse, lung | oral, 20 mg/kg | 36 | CC(=O)O[C@@]12CO[C@@H]1C[C@H](O)[C@@]1(C)C(=O)[C@H](O)C3=C(C)[C@@H](OC(=O)[C@H](O)[C@@H](NC(=O)OC(C)(C)C)c4ccccc4)C[C@@](O)([C@@H](OC(=O)c4ccccc4)[C@H]21)C3(C)C
male C57BL/6 mouse, plasma | intraperitoneal, 50 mg/kg, single dose | 90 | COc1cc2c(NC3CCN(CCCC(=O)NCCCCCCCCCCCC(=O)N[C@H](C(=O)N4C[C@H](O)C[C@H]4C(=O)NCc4ccc(-c5scnc5C)cc4)C(C)(C)C)CC3)nc(N3CCC(F)(F)CC3)nc2cc1OCCCN1CCCC1
female C57BL/6 mouse, plasma | intravenous, 0.4 mg/kg | 46.2 | Nc1ncn([C@H]2C[C@H](O)[C@@H](CO)O2)c(=O)n1
male CD-1 mouse, plasma | oral, 30 mg/kg | 131 | CC1=NN(/C(=N/c2nnc(C)s2)Nc2ccc(C)c(C)c2)C(c2cc(F)c(F)c(F)c2)S1 (stereo not shown)
male CD-1 mouse, plasma | intravenous, 1 mg/kg | 7.56 | O=[N+]([O-])c1ccc(-c2ccc(O)cc2)c2cccnc12
male CD-1 mouse, brain | subcutaneous | 50.4 | COc1cc(C(=O)OCCCN2CCCN(CCCOC(=O)c3cc(OC)c(OC)c(OC)c3)CC2)cc(OC)c1OC
male C57BL/6 mouse, brain | intraperitoneal, 10 mg/kg | 33.5 | CCOc1ccc(N(C)S(=O)(=O)c2cc(Cl)sc2C(=O)Nc2cc(Cl)cc(C(=O)O)c2)cc1OC
female C57BL/6 mouse, plasma | intraperitoneal, 10 mg/kg | ~33 | CC(C(=O)Nc1c(F)cccc1F)N1CCN(c2ccccc2)CC1 (stereo not shown)
CD-1 mouse, plasma | oral, 10 mg/kg | 299 | CN1CCN(C(=O)[C@H](CCCN[C@@H]2C[C@H]2c2ccc(F)cc2)NC(=O)c2ccc(-n3ccnn3)cc2)CC1
male C57BL/6 mouse, plasma | oral, 10 mg/kg | 15 to 27 | O=C(ONc1nc2nonc2nc1Nc1ccccc1F)c1ccc(OC(F)(F)F)cc1
